Source: ChEMBL document CHEMBL3351720, “Design, synthesis and evaluation of benzoisothiazolones as selective inhibitors of PHOSPHO1” (Bioorg Med Chem Lett, 2014)
In brackets after ≈: the same amount, converted by molar mass.

Columns and labels:
[1] = target: T1, Phosphoethanolamine/phosphocholine phosphatase (Homo sapiens, UniProt Q8TCT1); test: Inhibition of PHOSPHO1 phosphoethanolamine activity (unknown origin) assessed as amount of inorganic phosphate release after 30 mins
T1 sequence (Q8TCT1 whole entry): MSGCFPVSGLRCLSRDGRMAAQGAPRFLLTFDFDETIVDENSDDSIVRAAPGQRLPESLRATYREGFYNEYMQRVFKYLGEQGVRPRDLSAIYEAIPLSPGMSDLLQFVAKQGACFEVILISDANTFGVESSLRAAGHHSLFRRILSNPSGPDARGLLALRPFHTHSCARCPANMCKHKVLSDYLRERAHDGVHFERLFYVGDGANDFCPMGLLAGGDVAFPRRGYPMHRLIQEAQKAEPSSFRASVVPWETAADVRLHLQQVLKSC

[2] = target: T2, Mannose-6-phosphate isomerase (Homo sapiens, UniProt P34949); test: Inhibition of phosphomannose isomerase (unknown origin)
T2 sequence (P34949 whole entry): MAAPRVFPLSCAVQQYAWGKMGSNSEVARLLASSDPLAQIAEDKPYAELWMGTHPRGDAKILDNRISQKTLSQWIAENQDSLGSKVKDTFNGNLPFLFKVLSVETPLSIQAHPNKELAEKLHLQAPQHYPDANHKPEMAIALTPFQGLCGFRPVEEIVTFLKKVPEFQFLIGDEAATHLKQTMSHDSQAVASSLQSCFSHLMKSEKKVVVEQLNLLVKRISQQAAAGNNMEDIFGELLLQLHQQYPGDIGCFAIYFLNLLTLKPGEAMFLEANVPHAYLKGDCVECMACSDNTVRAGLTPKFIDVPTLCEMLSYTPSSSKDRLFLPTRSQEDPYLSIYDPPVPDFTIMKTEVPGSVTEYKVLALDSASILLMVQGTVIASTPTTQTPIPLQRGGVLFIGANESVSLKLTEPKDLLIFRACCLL

[3] = target: T3, Phosphomannomutase 2 (Homo sapiens, UniProt O15305); test: Inhibition of PMM2 (unknown origin)
T3 sequence (O15305 whole entry): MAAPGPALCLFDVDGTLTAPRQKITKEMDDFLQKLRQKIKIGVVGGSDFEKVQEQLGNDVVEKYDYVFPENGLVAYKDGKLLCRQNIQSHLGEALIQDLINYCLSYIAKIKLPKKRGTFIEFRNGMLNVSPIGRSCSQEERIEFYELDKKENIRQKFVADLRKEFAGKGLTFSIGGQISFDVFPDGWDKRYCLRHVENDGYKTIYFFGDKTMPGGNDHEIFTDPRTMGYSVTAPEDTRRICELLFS

[4] = Aqueous solubility of the compound in pH 5 pION buffer by UV kinetic solubility method; format: physicochemical
How it was run: (§1)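 Kinetic solubility in pION's buffer at pH 5.0, 6.2 or 7.4, reported in µg/ml. Part of an in vitro ADME panel.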

[5] = Aqueous solubility of the compound in pH 6.2 pION buffer by UV kinetic solubility method; format: physicochemical; how it was run: as §1
[6] = Aqueous solubility of the compound in pH 7.4 pION buffer by UV kinetic solubility method; format: physicochemical; how it was run: as §1
[7] = Permeability of the compound at donor pH 5.0 and acceptor pH 7.4 by PAMPA; format: ADME
How it was run: (§2)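 PAMPA with the acceptor compartment at pH 7.4 and the donor at pH 5.0, 6.2 or 7.4. Permeability reported as ×10^-6 cm/s. Part of an in vitro ADME panel.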

[8] = Permeability of the compound at donor pH 6.2 and acceptor pH 7.4 by PAMPA; format: ADME; how it was run: as §2
[9] = Permeability of the compound at donor pH 7.4 and acceptor pH 7.4 by PAMPA; format: ADME; how it was run: as §2
[10] = Plasma protein binding in human at 10 uM by LC-MS analysis; format: ADME, cell-free; settings: read-out: PPB (converted)
How it was run: (§3)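 Read-out was % of compound bound in human or mouse plasma, each tested at 1 µM and 10 µM.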

[11] = Plasma protein binding in mouse at 1 uM by LC-MS analysis; format: ADME, cell-free; settings: read-out: PPB (converted); how it was run: as §3
[12] = Plasma protein binding in mouse at 10 uM by LC-MS analysis; format: ADME, cell-free; settings: read-out: PPB (converted); how it was run: as §3
[13] = Cytotoxicity against human Fa2N-4 cells after 24 hrs by ATP-lite 1-step assay; format: cell-based; settings: fa2n-4, 24 h, read-out: LC50 (the source's name)
[14] = Metabolic stability in human plasma assessed as compound remaining at 1 x pH7.4 PBS measured at 3 hrs by LC-MS/MS analysis; format: ADME, cell-free; settings: pH 7.4, read-out: Stability
How it was run: (§4)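 Stability of each analogue was reported as % of compound remaining. For liver microsomes this was after 1 hr, with runs with and without NADPH. For plasma this was after 3 hrs in plasma mixed 1:1 with 1× PBS, pH 7.4. Both human and mouse matrices were used.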

[15] = Metabolic stability in human plasma assessed as compound remaining at 1:1 1 x pH7.4 PBS measured at 3 hrs by LC-MS/MS analysis; format: ADME, cell-free; settings: pH 7.4, read-out: Stability; how it was run: as §4
[16] = Metabolic stability in mouse plasma assessed as compound remaining at 1 x pH7.4 PBS measured at 3 hrs by LC-MS/MS analysis; format: ADME, cell-free; settings: pH 7.4, read-out: Stability; how it was run: as §4
[17] = Metabolic stability in mouse plasma assessed as compound remaining at 1:1 1 x pH7.4 PBS measured at 3 hrs by LC-MS/MS analysis; format: ADME, cell-free; settings: pH 7.4, read-out: Stability; how it was run: as §4
[18] = Metabolic stability in human liver microsomes measured at 1 uM after 1 hr at pH 7.4 by LC-MS/MS analysis; format: ADME; settings: read-out: Stability; how it was run: as §4
[19] = Metabolic stability in mouse liver microsomes measured at 1 uM after 1 hr at pH 7.4 by LC-MS/MS analysis; format: ADME; settings: read-out: Stability; how it was run: as §4
[20] = Plasma protein binding in human at 1 uM by LC-MS analysis; format: ADME, cell-free; settings: read-out: PPB (converted); how it was run: as §3
[21] = Metabolic stability in human liver microsomes measured at 1 uM after 1 hr at pH 7.4 by LC-MS/MS analysis in absence of NADPH; format: ADME; settings: read-out: Stability; how it was run: as §4
[22] = Metabolic stability in mouse liver microsomes measured at 1 uM after 1 hr at pH 7.4 by LC-MS/MS analysis in absence of NADPH; format: ADME; settings: read-out: Stability; how it was run: as §4
[23] = target: T4, Ectonucleotide pyrophosphatase/phosphodiesterase family member 1 (Homo sapiens, UniProt P22413); test: Inhibition of NPP1 (unknown origin)
T4 sequence (P22413 whole entry): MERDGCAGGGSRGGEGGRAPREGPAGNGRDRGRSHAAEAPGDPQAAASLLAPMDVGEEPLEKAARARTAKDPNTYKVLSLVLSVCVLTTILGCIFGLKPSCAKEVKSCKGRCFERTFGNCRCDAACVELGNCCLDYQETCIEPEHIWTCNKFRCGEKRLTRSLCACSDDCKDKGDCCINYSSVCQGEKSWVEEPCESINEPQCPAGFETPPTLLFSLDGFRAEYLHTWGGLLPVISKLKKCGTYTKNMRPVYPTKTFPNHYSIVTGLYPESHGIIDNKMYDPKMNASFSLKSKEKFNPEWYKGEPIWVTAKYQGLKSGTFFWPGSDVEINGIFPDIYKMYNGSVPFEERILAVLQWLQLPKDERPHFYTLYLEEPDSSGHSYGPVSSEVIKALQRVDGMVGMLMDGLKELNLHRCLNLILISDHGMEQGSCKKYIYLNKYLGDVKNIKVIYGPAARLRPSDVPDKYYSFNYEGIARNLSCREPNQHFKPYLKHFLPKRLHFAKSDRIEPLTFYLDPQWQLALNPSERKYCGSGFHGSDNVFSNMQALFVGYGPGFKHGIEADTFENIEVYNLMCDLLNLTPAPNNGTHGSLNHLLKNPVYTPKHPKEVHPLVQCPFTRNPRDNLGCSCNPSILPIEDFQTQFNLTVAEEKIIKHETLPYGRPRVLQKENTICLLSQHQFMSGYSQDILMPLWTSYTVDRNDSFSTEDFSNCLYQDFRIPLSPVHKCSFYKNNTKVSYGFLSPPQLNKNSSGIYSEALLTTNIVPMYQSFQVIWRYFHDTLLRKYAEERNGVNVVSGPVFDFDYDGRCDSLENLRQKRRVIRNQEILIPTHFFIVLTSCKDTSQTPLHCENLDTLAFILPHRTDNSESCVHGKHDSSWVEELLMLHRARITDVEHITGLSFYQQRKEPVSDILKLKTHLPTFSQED

[24] = Inhibition of Streptococcus pneumoniae diphosphomevalonate decarboxylase assessed as conversion of (R)-5-diphosphomevalonate to ADP by fluorometry
[25] = target: T5, Alkaline phosphatase, tissue-nonspecific isozyme (Homo sapiens, UniProt P05186)
T5 sequence (P05186 whole entry): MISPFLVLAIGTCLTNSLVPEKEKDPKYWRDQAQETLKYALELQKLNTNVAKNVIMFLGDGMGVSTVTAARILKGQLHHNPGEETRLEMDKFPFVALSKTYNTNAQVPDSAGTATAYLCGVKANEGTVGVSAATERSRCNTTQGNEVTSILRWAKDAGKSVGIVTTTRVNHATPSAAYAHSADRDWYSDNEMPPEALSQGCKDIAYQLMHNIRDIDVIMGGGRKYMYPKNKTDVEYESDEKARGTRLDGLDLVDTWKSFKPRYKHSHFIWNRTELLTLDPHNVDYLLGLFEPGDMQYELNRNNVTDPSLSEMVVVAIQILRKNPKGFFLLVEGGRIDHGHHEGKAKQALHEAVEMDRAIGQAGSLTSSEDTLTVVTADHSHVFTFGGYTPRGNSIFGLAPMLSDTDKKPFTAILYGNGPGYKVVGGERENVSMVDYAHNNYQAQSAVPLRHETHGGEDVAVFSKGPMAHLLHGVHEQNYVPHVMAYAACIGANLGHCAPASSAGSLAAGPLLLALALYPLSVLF

SMILES	IC50 [1] [µM]	IC50 [3] [µM]	solubility kinetic [4] [µg/mL]	solubility kinetic [5] [µg/mL]	solubility kinetic [6] [µg/mL]	permeability [7] [×10⁻⁶ cm/s]	permeability [8] [×10⁻⁶ cm/s]	permeability [9] [×10⁻⁶ cm/s]	fraction unbound at 10 µM [10]	fraction unbound at 1 µM [11]	fraction unbound at 10 µM [12]	CC50 [13] [µM]	remaining at 3 h [14] [%]	remaining at 3 h [15] [%]	remaining at 3 h [16] [%]	remaining at 3 h [17] [%]	remaining at 1 h, 1 µM [18] [%]	remaining at 1 h, 1 µM [19] [%]	further results
Cc1ccc(-n2sc3ccccc3c2=O)cc1	1.3	> 30																	IC50 [2]: 3.9 µM
O=c1c2ccccc2sn1-c1cc(S(=O)(=O)N2CCOCC2)ccc1N1CCCC1	7.5																		
CN(C)S(=O)(=O)c1cccc(-n2sc3ccccc3c2=O)c1			23.4 (≈ 70 µM)	24.6 (≈ 73.6 µM)	23.8 (≈ 71.2 µM)	781	817	777	0.435	0.644	0.659	> 50	11.4	32.3	65.3	40	72.4	100	
O=C(O)c1cccc(-n2sc3ccccc3c2=O)c1			> 27	> 27	> 27	157	18	< 4.4	0.406	0.812	0.699	> 50	50.2	55.5	100	71.2	100	100	
COC(=O)c1cccc(-n2sc3ccccc3c2=O)c1		12	12.6 (≈ 44.2 µM)	18.9 (≈ 66.2 µM)	20.8 (≈ 72.9 µM)	1294	1231	1300	0.427	0.52	0.624	> 50	15.4	49.3	59.6	55.2	72.4	45.9	fraction unbound at 1 µM [20]: 0.588; remaining at 1 h, 1 µM [21]: 31.5%; remaining at 1 h, 1 µM [22]: 44.6%
O=c1c2ccccc2sn1-c1cc(S(=O)(=O)N2CCOCC2)ccc1N1CCOCC1	1.2																		
Cc1ccc(-n2sc3ccccc3c2=O)cc1S(=O)(=O)N1CCCCC1		11																	
Cc1ccc(C)c(-n2sc3ccccc3c2=O)c1	4	> 20																	
O=c1c2ccccc2sn1-c1ccc(F)cc1		> 20																	IC50 [2]: 3.4 µM
CN(C)C(=O)c1cccc(-n2sc3ccccc3c2=O)c1			> 30	> 30	> 30	94	92	97	0.558	0.52	0.533	> 50	18.9	60	76.2	56.9	45.7	56.6	fraction unbound at 1 µM [20]: 0.587; IC50 [23]: > 30 µM; IC50 [24]: 24 µM; IC50 [25]: > 100 µM
O=c1c2ccccc2sn1-c1cccc(Cl)c1		> 30																	
